# Reference: ChEMBL document CHEMBL1144875, “Desferrithiocin analogue based hexacoordinate iron(III) chelators” (2003)
# How the values were obtained:
# [1] = system: Monkey; assay: Efficiency of chelation measured as net iron excretion/total iron-binding capacity of 150 umol/kg compound administered sc in monkeys; format: functional, Cercopithecidae
# Method in brief: (§1)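 Cebus apella monkeys iron-overloaded with iv iron dextran (~500 mg Fe/kg), rested ≥60 days. Dosed sc as aqueous suspension or sodium salt solution (DFO in sterile H2O, 1 mL/kg). Feces and urine collected at 24 h intervals from 4 days pre-dose to 5 days post-dose; iron by flame AA. Efficiency is 2-day post-dose iron minus 4-day baseline mean, divided by theoretical output. n = 4; mean ± SEM.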
# [2] = system: Monkey; assay: Efficiency of chelation measured as net iron excretion/total iron-binding capacity of 300 umol/kg compound administered po in monkeys; format: functional, Cercopithecidae
# [3] = system: Monkey; assay: Efficiency of chelation measured as net iron excretion/total iron-binding capacity of 300 umol/kg compound administered sc in monkeys; format: functional, Cercopithecidae; method in brief: as §1
# [4] = system: Rattus norvegicus; assay: Efficiency of chelation measured as net iron excretion/total iron-binding capacity of 300 umol/kg compound administered po in rats; format: functional
# Method in brief: (§2)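 Bile duct-cannulated male Sprague-Dawley rats (~450 g), anesthetized with sodium pentobarbital 55 mg/kg ip. Chelator given po or sc in 40% Cremophor RH-40/water. Bile collected every 3 h for 24 h, urine at 24 h; iron by flame AA. Net excretion is treated minus control. Theoretical output assumes 1:1 or 2:1 ligand/iron by denticity. n = 4; mean ± SEM.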
# [5] = system: Rattus norvegicus; assay: Efficiency of chelation measured as net iron excretion/total iron-binding capacity of 300 umol/kg compound administered sc in rats; format: functional; method in brief: as §2
# [6] = system: Monkey; assay: Efficiency of chelation measured as net iron excretion/total iron-binding capacity of 150 umol/kg compound administered sc in monkey; format: functional, Cercopithecidae; method in brief: as §1
# [7] = system: Monkey; assay: Efficiency of chelation measured as net iron excretion/total iron-binding capacity of 75 umol/kg compound administered sc in monkey; format: functional, Cercopithecidae; method in brief: as §1
# [8] = system: Rattus norvegicus; assay: Efficiency of chelation measured as net iron excretion/total iron-binding capacity of 150 umol/kg compound administered po in rats; format: functional; method in brief: as §2
# [9] = system: Rattus norvegicus; assay: Efficiency of chelation measured as net iron excretion/total iron-binding capacity of 150 umol/kg compound administered sc in rats; format: functional; method in brief: as §2
# [10] = system: Monkey; assay: Efficiency of chelation measured as net iron excretion/total iron-binding capacity of 150 umol/kg compound administered po in monkey; format: functional, Cercopithecidae
SMILES,Efficiency [1],Efficiency [2],Efficiency [3],Efficiency [4],Efficiency [5],Efficiency [6],Efficiency [7],Efficiency [8],Efficiency [9],Efficiency [10]
O=C(O)[C@H]1CSC(c2ccc(O)cc2O)=N1,5.6%,5.3%,5.3%,2.9%,2.1%,–,–,–,–,–
O=C(O)[C@H]1CSC(c2cc(CCCOCCCOCCCc3cc(C4=N[C@@H](C(=O)O)CS4)c(O)cc3O)c(O)cc2O)=N1,–,–,–,–,–,2.1%,3.2%,0.9%,6.5%,–
CC(=O)N(O)CCCCCNC(=O)CCC(=O)N(O)CCCCCNC(=O)CCC(=O)N(O)CCCCCN [DEFEROXAMINE],–,–,–,–,–,5.5%,–,1.1%,2.8%,0.1%
